Key:
HUVEC = assay: Cytotoxicity against human HUVEC cells after 24 hrs by MTT assay; assay type: cell-based
How it was run: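 MTT assay. Cells were seeded at 50,000 cells/mL in medium with 10% fetal calf serum and grown for two days at 37 °C, 10% CO2. Serial dilutions of compound were then added for 24 h. MTT was added (final 0.5 mg/mL) for 2 h, and the formazan was pelleted, washed, dissolved in isopropanol with 0.4% HCl and read at 590 nm. IC50 is the concentration giving 50% of untreated-control absorbance, taken from dose-response curves; mean of two parallel experiments.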

OVCAR-8 = assay: Cytotoxicity against human OVCAR8 cells; assay type: functional; details: for TGI: read-out: pTGI (converted)
CAKI-1 = assay: Cytotoxicity against human Caki1 cells; assay type: functional; details: for TGI: read-out: pTGI (converted)
SW-620 = assay: Cytotoxicity against human SW620 cells; assay type: functional; details: for TGI: read-out: pTGI (converted)
EKVX = assay: Cytotoxicity against human EKVX cells; assay type: functional; details: for TGI: read-out: pTGI (converted)
NCI-H460 = assay: Cytotoxicity against human NCI-H460 cells; assay type: functional; details: for TGI: read-out: pTGI (converted)
NCI-H23 = assay: Cytotoxicity against human NCI-H23 cells; assay type: functional; details: for TGI: read-out: pTGI (converted)
HOP-62 = assay: Cytotoxicity against human HOP62 cells; assay type: functional; details: for TGI: read-out: pTGI (converted)
Saccharomyces cerevisiae [1] = assay: Growth inhibition of RCK1-deficient Saccharomyces cerevisiae YGL158W mutant at 20 ug/disc after 24 to 48 hrs by agar diffusion assay; assay type: functional; details: read-out: DIZ
How it was run: (§1)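 S. cerevisiae deletion mutants or wild type grown on YPD, seeded into liquid agar medium at an optical density of 0.1. 6 mm paper discs soaked with methanolic compound solution were placed on the plates and incubated at 30 °C. Growth was checked after 1 and 2 days, and the inhibition zone diameter was recorded in mm.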

Saccharomyces cerevisiae [2] = assay: Growth inhibition of GSH2-deficient Saccharomyces cerevisiae YOL049W mutant at 20 ug/disc after 24 to 48 hrs by agar diffusion assay; assay type: functional; details: read-out: DIZ; how it was run: as §1
KM12 = assay: Cytotoxicity against human KM12 cells; assay type: functional; details: for TGI: read-out: pTGI (converted)
SR = assay: Cytotoxicity against human SR cells; assay type: functional; details: for TGI: read-out: pTGI (converted)
A549 = assay: Cytotoxicity against human A549 cells; assay type: functional; details: for TGI: read-out: pTGI (converted)
UACC-62 = assay: Cytotoxicity against human UACC62 cells; assay type: functional; details: for TGI: read-out: pTGI (converted)
NCI-H322M = assay: Cytotoxicity against human NCI-H322M cells; assay type: functional; details: for TGI: read-out: pTGI (converted)
Saccharomyces cerevisiae [3] = assay: Growth inhibition of wild type Saccharomyces cerevisiae BY4741 at 20 ug/disc after 24 to 48 hrs by agar diffusion assay; assay type: functional; details: read-out: DIZ; how it was run: as §1
Saccharomyces cerevisiae [4] = assay: Growth inhibition of SOD2-deficient Saccharomyces cerevisiae YHR008C mutant at 20 ug/disc 24 to 48 hrs by agar diffusion assay; assay type: functional; details: read-out: DIZ; how it was run: as §1
TK-10 = assay: Cytotoxicity against human TK10 cells; assay type: functional; details: for TGI: read-out: pTGI (converted)
MCF7 = assay: Cytotoxicity against human MCF7 cells; assay type: functional; details: for TGI: read-out: pTGI (converted)
Saccharomyces cerevisiae [5] = assay: Growth inhibition of POS5-deficient Saccharomyces cerevisiae YPL188W mutant at 20 ug/disc after 24 to 48 hrs by agar diffusion assay; assay type: functional; details: read-out: DIZ; how it was run: as §1
HL-60 = assay: Cytotoxicity against human HL60 cells; assay type: functional; details: for TGI: read-out: pTGI (converted)
SNB-19 = assay: Cytotoxicity against human SNB19 cells; assay type: functional; details: for TGI: read-out: pTGI (converted)
SF-295 = assay: Cytotoxicity against human SF295 cells; assay type: functional; details: for TGI: read-out: pTGI (converted)
Hs-578T = assay: Cytotoxicity against human Hs578T cells; assay type: functional; details: for TGI: read-out: pTGI (converted)
SF-268 = assay: Cytotoxicity against human SF268 cells; assay type: functional; details: for TGI: read-out: pTGI (converted)
SK-MEL-5 = assay: Cytotoxicity against human SK-MEL-5 cells; assay type: functional; details: for TGI: read-out: pTGI (converted)
PC-3 = assay: Cytotoxicity against human PC3 cells; assay type: functional; details: for TGI: read-out: pTGI (converted)
Saccharomyces cerevisiae [6] = assay: Growth inhibition of COX17-deficient Saccharomyces cerevisiae YLL009C mutant at 20 ug/disc after 24 to 48 hrs by agar diffusion assay; assay type: functional; details: read-out: DIZ; how it was run: as §1
BT-549 = assay: Cytotoxicity against human BT549 cells; assay type: functional; details: for TGI: read-out: pTGI (converted)
RPMI-8226 = assay: Cytotoxicity against human RPMI8226 cells; assay type: functional; details: for TGI: read-out: pTGI (converted)
IGROV-1 = assay: Cytotoxicity against human IGROV1 cells; assay type: functional; details: for TGI: read-out: pTGI (converted)
OVCAR-3 = assay: Cytotoxicity against human OVCAR3 cells; assay type: functional; details: for TGI: read-out: pTGI (converted)

Structure (SMILES): CC1=C([Se]CC(OC(=O)[C@@H](CSSC(C)(C)C)NC(=O)C(C)(C)C)C(=O)NCCCCCC(=O)OCc2ccccc2)C(=O)c2ccccc2C1=O (stereo partly drawn)
- IC50 (HUVEC): 10 µM
- GI50 (OVCAR-8): 2 µM
- LC50 (OVCAR-8): 7.08 µM
- TGI (OVCAR-8): 3.8 µM
- GI50 (CAKI-1): 2.19 µM
- LC50 (CAKI-1): 9.33 µM
- TGI (CAKI-1): 4.57 µM
- GI50 (SW-620): 2.29 µM
- LC50 (SW-620): 15.8 µM
- TGI (SW-620): 5.25 µM
- GI50 (EKVX): 2.24 µM
- LC50 (EKVX): > 100 µM
- TGI (EKVX): 5.37 µM
- GI50 (NCI-H460): 0.631 µM
- LC50 (NCI-H460): 9.55 µM
- TGI (NCI-H460): 2.51 µM
- GI50 (NCI-H23): 2.4 µM
- LC50 (NCI-H23): > 100 µM
- TGI (NCI-H23): 7.08 µM
- GI50 (HOP-62): 1.02 µM
- LC50 (HOP-62): 9.12 µM
- TGI (HOP-62): 3.02 µM
- zone of inhibition at 20 µg/disc (Saccharomyces cerevisiae [1]): 0 mm
- zone of inhibition at 20 µg/disc (Saccharomyces cerevisiae [2]): 0 mm
- GI50 (KM12): 1.78 µM
- LC50 (KM12): 6.76 µM
- TGI (KM12): 3.47 µM
- GI50 (SR): 3.8 µM
- LC50 (SR): > 100 µM
- TGI (SR): 18.6 µM
- GI50 (A549): 2.09 µM
- LC50 (A549): > 100 µM
- TGI (A549): 5.37 µM
- GI50 (UACC-62): 1.95 µM
- LC50 (UACC-62): 8.13 µM
- TGI (UACC-62): 3.98 µM
- GI50 (NCI-H322M): 0.398 µM
- LC50 (NCI-H322M): > 100 µM
- TGI (NCI-H322M): 2.29 µM
- zone of inhibition at 20 µg/disc (Saccharomyces cerevisiae [3]): 0 mm
- zone of inhibition at 20 µg/disc (Saccharomyces cerevisiae [4]): 0 mm
- GI50 (TK-10): 2.4 µM
- LC50 (TK-10): 8.13 µM
- TGI (TK-10): 4.47 µM
- GI50 (MCF7): 3.02 µM
- LC50 (MCF7): 50.1 µM
- TGI (MCF7): 9.77 µM
- zone of inhibition at 20 µg/disc (Saccharomyces cerevisiae [5]): 0 mm
- GI50 (HL-60): 2.51 µM
- LC50 (HL-60): > 100 µM
- TGI (HL-60): 6.03 µM
- GI50 (SNB-19): 1.1 µM
- LC50 (SNB-19): 6.03 µM
- TGI (SNB-19): 2.57 µM
- GI50 (SF-295): 0.316 µM
- LC50 (SF-295): > 100 µM
- TGI (SF-295): 1.95 µM
- GI50 (Hs-578T): 2.19 µM
- LC50 (Hs-578T): > 100 µM
- TGI (Hs-578T): 5.5 µM
- GI50 (SF-268): 1.91 µM
- LC50 (SF-268): 6.46 µM
- TGI (SF-268): 3.55 µM
- GI50 (SK-MEL-5): 1.91 µM
- LC50 (SK-MEL-5): 5.89 µM
- TGI (SK-MEL-5): 3.31 µM
- GI50 (PC-3): 1.51 µM
- LC50 (PC-3): 8.71 µM
- TGI (PC-3): 3.63 µM
- zone of inhibition at 20 µg/disc (Saccharomyces cerevisiae [6]): 0 mm
- GI50 (BT-549): 1.78 µM
- LC50 (BT-549): 5.62 µM
- TGI (BT-549): 3.16 µM
- GI50 (RPMI-8226): 2.34 µM
- LC50 (RPMI-8226): > 100 µM
- TGI (RPMI-8226): 6.76 µM
- GI50 (IGROV-1): 1.91 µM
- LC50 (concentration killing 50% of cells) (IGROV-1): 7.08 µM
- TGI (IGROV-1): 3.63 µM
- GI50 (OVCAR-3): 1.86 µM
- LC50 (OVCAR-3): 6.17 µM
- TGI (OVCAR-3): 3.39 µM

Structure (SMILES): CC1=C([Se]CC(OC(=O)[C@@H](CO)NC(=O)OC(C)(C)C)C(=O)NCCCCCC(=O)OCc2ccccc2)C(=O)c2ccccc2C1=O (stereo partly drawn)
- IC50 (HUVEC): 35 µM
- GI50 (OVCAR-8): 1.82 µM
- LC50 (OVCAR-8): 6.17 µM
- TGI (OVCAR-8): 3.39 µM
- GI50 (CAKI-1): 1.82 µM
- LC50 (CAKI-1): 6.03 µM
- TGI (CAKI-1): 3.31 µM
- GI50 (SW-620): 1.74 µM
- LC50 (SW-620): 6.17 µM
- TGI (SW-620): 3.24 µM
- GI50 (EKVX): 1.82 µM
- LC50 (EKVX): 8.32 µM
- TGI (EKVX): 3.89 µM
- GI50 (NCI-H460): 0.457 µM
- LC50 (NCI-H460): 5.37 µM
- TGI (NCI-H460): 1.62 µM
- GI50 (NCI-H23): 1.82 µM
- TGI (NCI-H23): 4.07 µM
- GI50 (HOP-62): 0.417 µM
- LC50 (HOP-62): 4.79 µM
- TGI (HOP-62): 1.74 µM
- zone of inhibition at 20 µg/disc (Saccharomyces cerevisiae [1]): 0 mm
- zone of inhibition at 20 µg/disc (Saccharomyces cerevisiae [2]): 0 mm
- GI50 (KM12): 1.51 µM
- LC50 (KM12): 5.5 µM
- TGI (KM12): 2.88 µM
- GI50 (SR): 1.58 µM
- LC50 (SR): > 100 µM
- TGI (SR): 6.61 µM
- GI50 (A549): 1.38 µM
- LC50 (A549): 6.92 µM
- TGI (A549): 3.09 µM
- GI50 (UACC-62): 1.7 µM
- LC50 (UACC-62): 5.62 µM
- TGI (UACC-62): 3.09 µM
- GI50 (NCI-H322M): 0.417 µM
- LC50 (NCI-H322M): 27.5 µM
- TGI (NCI-H322M): 1.91 µM
- zone of inhibition at 20 µg/disc (Saccharomyces cerevisiae [3]): 0 mm
- zone of inhibition at 20 µg/disc (Saccharomyces cerevisiae [4]): 11 mm
- GI50 (TK-10): 2.04 µM
- LC50 (TK-10): 5.89 µM
- TGI (TK-10): 3.47 µM
- GI50 (MCF7): 1.62 µM
- LC50 (MCF7): 7.08 µM
- TGI (MCF7): 3.39 µM
- zone of inhibition at 20 µg/disc (Saccharomyces cerevisiae [5]): 0 mm
- GI50 (HL-60): 2.04 µM
- LC50 (HL-60): > 100 µM
- TGI (HL-60): 4.79 µM
- GI50 (SNB-19): 0.776 µM
- LC50 (SNB-19): 5.01 µM
- TGI (SNB-19): 2.14 µM
- GI50 (SF-295): 0.324 µM
- LC50 (SF-295): 30.9 µM
- TGI (SF-295): 1.51 µM
- GI50 (Hs-578T): 2 µM
- LC50 (Hs-578T): > 100 µM
- TGI (Hs-578T): 4.68 µM
- GI50 (SF-268): 1.86 µM
- LC50 (SF-268): 5.75 µM
- TGI (SF-268): 3.24 µM
- GI50 (SK-MEL-5): 1.58 µM
- LC50 (SK-MEL-5): 5.5 µM
- TGI (SK-MEL-5): 2.95 µM
- GI50 (PC-3): 1.23 µM
- LC50 (PC-3): 5.37 µM
- TGI (PC-3): 2.57 µM
- zone of inhibition at 20 µg/disc (Saccharomyces cerevisiae [6]): 0 mm
- GI50 (BT-549): 1.74 µM
- LC50 (BT-549): 5.62 µM
- TGI (BT-549): 3.09 µM
- GI50 (RPMI-8226): 2.19 µM
- LC50 (RPMI-8226): > 100 µM
- TGI (RPMI-8226): 5.89 µM
- GI50 (IGROV-1): 1.78 µM
- LC50 (concentration killing 50% of cells) (IGROV-1): 6.31 µM
- TGI (IGROV-1): 3.39 µM
- GI50 (OVCAR-3): 1.78 µM
- LC50 (OVCAR-3): 5.62 µM
- TGI (OVCAR-3): 3.16 µM

Source: ChEMBL document CHEMBL2177069, “Novel peptidomimetic compounds containing redox active chalcogens and quinones as potential anticancer agents” (Eur J Med Chem, 2012)
